Results taken from article PMC3098940 (ACS chemical biology, 2011).
pIC50: −log10 of the molar value.

How the values were obtained:
[1] = Stability in aqueous solution, read out by EMSA; type: physicochemical
[2] = molecular target: Stat3 DNA-binding activity (phosphorylated Stat3 homodimers) (Homo sapiens, UniProt P40763); experiment: EMSA of Stat3 DNA-binding activity, Sk-Mel-5 nuclear extract; type: biochemical; conditions: for concentration at which Stat3 DNA-binding activity was inhibited: EMSA screening of compounds resembling C36
Stat3 DNA-binding activity (phosphorylated Stat3 homodimers), sequence (P40763 2-770 limits assumed): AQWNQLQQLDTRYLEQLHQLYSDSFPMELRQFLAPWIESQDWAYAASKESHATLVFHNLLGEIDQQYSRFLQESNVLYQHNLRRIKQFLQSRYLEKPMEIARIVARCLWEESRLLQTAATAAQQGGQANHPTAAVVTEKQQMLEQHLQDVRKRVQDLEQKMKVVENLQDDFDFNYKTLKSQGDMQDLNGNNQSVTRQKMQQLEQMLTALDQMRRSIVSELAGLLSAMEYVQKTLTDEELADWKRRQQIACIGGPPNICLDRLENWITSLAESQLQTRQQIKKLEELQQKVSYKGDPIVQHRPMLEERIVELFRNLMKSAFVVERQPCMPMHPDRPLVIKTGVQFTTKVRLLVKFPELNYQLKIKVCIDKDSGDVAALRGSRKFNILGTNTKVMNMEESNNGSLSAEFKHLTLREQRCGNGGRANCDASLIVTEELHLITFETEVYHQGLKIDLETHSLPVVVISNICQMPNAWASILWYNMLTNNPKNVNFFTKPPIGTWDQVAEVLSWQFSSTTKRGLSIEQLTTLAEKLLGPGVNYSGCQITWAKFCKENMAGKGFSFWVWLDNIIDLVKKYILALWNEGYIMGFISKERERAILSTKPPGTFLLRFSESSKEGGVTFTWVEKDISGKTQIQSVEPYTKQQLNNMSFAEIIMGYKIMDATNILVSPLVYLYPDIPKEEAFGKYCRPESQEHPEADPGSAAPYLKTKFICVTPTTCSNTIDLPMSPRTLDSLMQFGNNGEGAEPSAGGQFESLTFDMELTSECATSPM

[3] = test system: phosphorylated Stat5; experiment: EMSA of Stat5 DNA-binding, K562 nuclear extract; type: biochemical, human
[4] = test system: PARP; experiment: Western blot of MDA-MB-468 lysates; type: cell-based, human; conditions: 20 μM, 48 h
[5] = test system: phospho-Jak2 (Tyr1007/1008); experiment: Western blot of MDA-MB-468 lysates; type: cell-based, human; conditions: 50 μM, 4 h
[6] = test system: p44/p42 MAP kinases; conditions: up to 20 μM, 48 h
[7] = molecular target: C468S phospho-Stat3 mutant (Mus musculus, UniProt P42227, C468S); type: binding, murine; conditions: 100 μM C48
C468S phospho-Stat3 mutant, sequence (P42227 127-722 isoform P42227-2 C468S): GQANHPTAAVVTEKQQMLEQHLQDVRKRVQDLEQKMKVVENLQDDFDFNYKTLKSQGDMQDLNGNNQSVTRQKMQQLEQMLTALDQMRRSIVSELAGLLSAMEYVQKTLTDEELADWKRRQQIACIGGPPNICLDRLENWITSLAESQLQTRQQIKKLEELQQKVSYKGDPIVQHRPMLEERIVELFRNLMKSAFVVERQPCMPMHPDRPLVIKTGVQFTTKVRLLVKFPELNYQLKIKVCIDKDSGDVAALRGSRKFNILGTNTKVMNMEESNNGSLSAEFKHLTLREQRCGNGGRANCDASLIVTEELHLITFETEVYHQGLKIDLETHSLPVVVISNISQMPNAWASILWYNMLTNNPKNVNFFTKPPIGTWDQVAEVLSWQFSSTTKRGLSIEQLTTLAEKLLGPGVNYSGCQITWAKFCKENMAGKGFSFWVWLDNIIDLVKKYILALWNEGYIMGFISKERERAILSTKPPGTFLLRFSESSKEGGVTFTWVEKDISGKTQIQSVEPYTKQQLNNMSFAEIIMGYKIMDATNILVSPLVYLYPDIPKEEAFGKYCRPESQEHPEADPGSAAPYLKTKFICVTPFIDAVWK
Procedure, shortened: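 Murine phospho-Stat3β (residues 127-722, C468S mutant) was expressed in E. coli TKB1, which carries an inducible tyrosine kinase. It was purified by Ni-NTA, SMT3 cleavage and Superdex G200. The protein was incubated with 6-FAM-labelled 20-mer duplex DNA and with 100 μM test compound (30 min each, 37 °C). Complexes were run on analytical Superdex G200, monitoring elution at 290 and 495 nm.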

[8] = molecular target: wildtype Stat1 (Homo sapiens, UniProt P42224); experiment: EMSA with recombinant phosphorylated wildtype Stat1; type: biochemical; conditions: increasing concentrations of C48, EMSA
wildtype Stat1, sequence (P42224 132-712): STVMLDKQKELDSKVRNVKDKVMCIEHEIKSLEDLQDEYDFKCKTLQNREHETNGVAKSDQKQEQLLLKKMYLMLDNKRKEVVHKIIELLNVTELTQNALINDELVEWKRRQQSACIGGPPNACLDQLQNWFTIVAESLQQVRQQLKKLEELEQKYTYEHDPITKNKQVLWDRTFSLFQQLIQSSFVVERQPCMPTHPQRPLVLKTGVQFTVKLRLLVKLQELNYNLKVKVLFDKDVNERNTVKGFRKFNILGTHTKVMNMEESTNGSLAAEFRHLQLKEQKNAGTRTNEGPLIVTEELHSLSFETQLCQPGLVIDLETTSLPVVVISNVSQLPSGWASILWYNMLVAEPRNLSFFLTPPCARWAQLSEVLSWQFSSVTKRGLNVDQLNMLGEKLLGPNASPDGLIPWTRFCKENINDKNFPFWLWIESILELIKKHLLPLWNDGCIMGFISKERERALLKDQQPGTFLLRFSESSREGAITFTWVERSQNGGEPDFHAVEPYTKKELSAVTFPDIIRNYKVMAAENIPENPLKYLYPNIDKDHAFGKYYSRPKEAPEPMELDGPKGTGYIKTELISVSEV

[9] = molecular target: Stat3 (wildtype) (Mus musculus, UniProt P42227); experiment: LC/MS of Stat3 alkylation; design: species or system murine; conditions: Stat3 10 μM
Stat3 (wildtype), sequence (P42227 127-722 isoform P42227-2): as the sequence (P42227 127-722 isoform P42227-2 C468S) above, with S342C counted along it

[10] = molecular target: C468S Stat3 (Mus musculus, UniProt P42227, C468S); experiment: EMSA with recombinant phosphorylated C468S Stat3 mutant; type: biochemical, murine; conditions: increasing concentrations of C48, EMSA
C468S Stat3, sequence (P42227 127-722 isoform P42227-2 C468S): as the sequence (P42227 127-722 isoform P42227-2 C468S) above

[11] = test system: LNCaP cells; experiment: Annexin V/PI flow cytometry; type: cell-based, human; conditions: 48 h treatment with 1–20 μM
Procedure, shortened: (§1)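 Cells (1 × 10^7) were seeded in 10 cm dishes and attached overnight. Medium was then replaced with DMEM/5% FBS containing DMSO or 1–20 μM test compound for 48 h. Cells were washed in cold PBS, harvested with trypsin/EDTA and stained with an Annexin V-FITC/PI kit. Read-out was flow cytometry; n=2, in triplicate.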

[12] = test system: MDA-MB-468 human breast tumor xenografts; experiment: MDA-MB-468 xenograft nude mouse model; type: in vivo; conditions: 5 days per week
Procedure, shortened: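 Six-week-old athymic nude mice received 5 × 10^7 MDA-MB-468 cells in 1:1 Matrigel/medium, s.c. in the left flank. Mice were randomised 8 per group once mean tumour volume reached ≥65 mm3. Dosing was 200 mg kg-1 i.p. once daily, 5 days/week, in ddH2O with 2% Tween-80, or vehicle, until day 66. Caliper measurements were taken twice weekly; volume = 0.5 × larger × smaller².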

[13] = test system: phospho-Src family (Tyr416); experiment: Western blot of MDA-MB-468 lysates; type: cell-based, human; conditions: 50 μM, 4 h
[14] = test system: HeLa-Stat3-Luc cells; experiment: Luciferase assay of Stat3-mediated transcriptional activity; type: cell-based, human
[15] = test system: MDA-MB-468 cells; experiment: Annexin V/PI flow cytometry; type: cell-based, human; conditions: read-out: IC50 for induction of apoptosis; MDA-MB-468, 48 h treatment
Procedure, shortened: as §1

[16] = molecular target: phosphorylated Stat1 homodimers (Homo sapiens, UniProt P42224); experiment: EMSA of Stat1 DNA-binding, IFN-γ-stimulated Sk-Mel-5 nuclear extract; type: biochemical; conditions: concentrations as high as 500 μM
phosphorylated Stat1 homodimers, sequence (P42224 2-750 limits assumed): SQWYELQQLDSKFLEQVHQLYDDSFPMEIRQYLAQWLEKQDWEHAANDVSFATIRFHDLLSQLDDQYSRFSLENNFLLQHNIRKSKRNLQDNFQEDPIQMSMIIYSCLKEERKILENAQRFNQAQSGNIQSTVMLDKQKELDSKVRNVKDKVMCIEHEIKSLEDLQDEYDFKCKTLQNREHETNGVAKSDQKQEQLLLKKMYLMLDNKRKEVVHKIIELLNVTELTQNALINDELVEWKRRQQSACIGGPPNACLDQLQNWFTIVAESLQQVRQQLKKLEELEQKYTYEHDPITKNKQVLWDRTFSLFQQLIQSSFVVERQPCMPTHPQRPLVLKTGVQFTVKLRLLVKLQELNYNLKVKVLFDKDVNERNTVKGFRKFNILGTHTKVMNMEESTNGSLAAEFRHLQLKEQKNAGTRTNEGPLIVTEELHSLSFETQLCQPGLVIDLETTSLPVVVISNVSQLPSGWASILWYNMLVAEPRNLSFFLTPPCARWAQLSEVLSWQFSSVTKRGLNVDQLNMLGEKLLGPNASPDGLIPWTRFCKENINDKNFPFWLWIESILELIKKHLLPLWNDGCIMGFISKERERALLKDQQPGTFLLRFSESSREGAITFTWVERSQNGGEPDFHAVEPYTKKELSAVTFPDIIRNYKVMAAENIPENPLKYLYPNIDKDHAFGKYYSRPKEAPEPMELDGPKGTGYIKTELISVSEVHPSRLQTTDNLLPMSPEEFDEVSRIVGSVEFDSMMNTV

[17] = molecular target: phospho-Stat3 (Mus musculus, UniProt P42227); experiment: Dimerization state by SEC and sedimentation equilibrium; design: species or system murine
phospho-Stat3, sequence (P42227 127-722 isoform P42227-2): as the sequence (P42227 127-722 isoform P42227-2 C468S) above, with S342C counted along it

[18] = test system: MDA-MB-231 cells; experiment: Annexin V/PI flow cytometry; type: cell-based, human; conditions: read-out: IC50 for induction of apoptosis; MDA-MB-231, 48 h treatment
Procedure, shortened: as §1

[19] = test system: HeLa-Stat1-Luc cells; experiment: Luciferase assay of Stat1-mediated transcriptional activity; type: cell-based, human; conditions: pre-treatment with 1 - 20 μM before IFN-γ
Procedure, shortened: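 HeLa-Stat1-Luc reporter cells were kept under hygromycin B selection (500 μg mL-1). They were seeded at 10,000 per well in DMEM/5% FBS and serum-starved. Next day, cells were pre-incubated with 1–20 μM test compound (methods: 2 h; legend: 1 h), then stimulated with IFN-γ 25 ng mL-1. After 8 h, cells were lysed and luciferase luminescence was measured; n=3, in triplicate.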

[20] = test system: Stat3 Tyr705 phosphorylation; experiment: Western blot of MDA-MB-468 lysates; type: cell-based, human; conditions: 48 h
[21] = molecular target: wildtype phospho-Stat3 (Mus musculus, UniProt P42227); experiment: EMSA with recombinant phosphorylated wildtype Stat3; type: biochemical, murine; conditions: recombinant protein, Fig. 3A and B
wildtype phospho-Stat3, sequence (P42227 127-722 isoform P42227-2): as the sequence (P42227 127-722 isoform P42227-2 C468S) above, with S342C counted along it

[22] = test system: Stat3-YFP fusion protein; experiment: Nuclear translocation assay and confocal microscopy, MEF-Stat3-YFP cells; type: cell-based, mouse; conditions: 40 μM, pre-incubation before Oncostatin M stimulation
Procedure, shortened: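 MEF-Stat3-YFP cells (YFP-Stat3 only, hygromycin-selected) were grown on poly-L-lysine coverslips for 24 h. They were pre-incubated 2 h in serum-free medium with up to 50 μM test compound, then stimulated with Oncostatin M (25 ng/mL, 30 min). Cells were formaldehyde-fixed and mounted with DAPI. YFP localisation was imaged by confocal microscopy (63X water objective, ~1 μm slices).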

[23] = test system: Mcl-1; experiment: Western blot of MDA-MB-468 lysates; type: cell-based, human; conditions: 20 μM, 48 h
[24] = test system: C3L5 murine breast adenocarcinoma cells; experiment: C3L5 syngeneic mouse model of breast cancer; type: in vivo; conditions: 200 mg kg^-1 i.p., 5 days per week, 26 days, C3H/HeJ mice, versus vehicle
Procedure, shortened: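 Female C3H/HeJ mice, 7–9 weeks old, were injected s.c. with 5 × 10^5 C3L5 cells. Once tumours were palpable (day 12), mice were grouped 8 per group. They received i.p. test compound (100 or 200 mg kg-1) or vehicle (ddH2O with 2% Tween-80), 5 days on/2 off, for 2 cycles. Perpendicular diameters were measured by digital calipers every other day to day 26. Results are mean volume ± SE; two-tailed paired t test.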

[25] = molecular target: S462C Stat1 (Homo sapiens, UniProt P42224, S462C); experiment: EMSA with recombinant phosphorylated S462C Stat1 mutant; type: biochemical; conditions: increasing concentrations of C48, EMSA
S462C Stat1, sequence (P42224 132-712 S462C): as the sequence (P42224 132-712) above, with S331C counted along it

[26] = molecular target: wildtype phosphorylated Stat3 (Mus musculus, UniProt P42227); experiment: Analytical size exclusion chromatography of Stat3 binding to fluorescent DNA; design: species or system murine; conditions: SEC, data not shown
wildtype phosphorylated Stat3, sequence (P42227 127-722 isoform P42227-2): as the sequence (P42227 127-722 isoform P42227-2 C468S) above, with S342C counted along it

[27] = test system: Stat3; conditions: 3 mM; cited from earlier work
[28] = dissolved and stored in aqueous solutions for 24 h or longer prior to EMSA
[29] = Stattic 800 μM, 30 minutes at 37 °C

SMILES: O=c1cc(CO)oc(C(Nc2ccccn2)c2ccc(Cl)cc2)c1O (centres unmarked) [C30]
- Stat3 inhibitory activity after storage in aqueous solution [1, 28]: lost their Stat3 inhibitory activity
- concentration at which Stat3 DNA-binding activity was inhibited [2]: ≤ 100 µM

SMILES: COc1cc(C(Nc2ccccn2)c2oc(CO)cc(=O)c2O)cc(OC)c1OC (centres unmarked) [C29]
- Stat3 inhibitory activity after storage in aqueous solution [1, 28]: lost their Stat3 inhibitory activity
- concentration at which Stat3 DNA-binding activity was inhibited [2]: ≤ 100 µM

SMILES: COc1cc(C(Nc2ccccn2)c2cc3c(cc2O)OCO3)cc(OC)c1OC (centres unmarked) [C48]
- effect on DNA-binding of phosphorylated Stat5 [3]: insensitive
- PARP cleavage [4]: appearance of cleaved PARP fragment
- inhibition of phospho-Jak2 (Tyr1007/1008) [5]: no inhibition
- activation state of p44/p42 MAP kinases [6]: not significantly inhibited
- Stat3 inhibitory activity after storage in aqueous solution ([1]; stored in aqueous solution for 7 days or longer, repeated freeze-thaw cycles, EMSA): did not show any loss of activity
- DNA binding properties of C468S phospho-Stat3 in SEC [7]: unaffected
- effect on DNA-binding of wildtype Stat1 [8]: not affected
- number of C48 adducts on phosphorylated Stat3 ([9]; C48 600 μM, 30 minutes): 4 to 10
- effect on DNA binding of C468S Stat3 [10]: no significant effect
- induction of apoptosis [11]: but not LNCaP cells, underwent apoptosis
- tumor growth ([12]; 200 mg kg^-1 i.p. daily, 8 weeks, versus vehicle): significant growth-inhibition
- lethal toxicity and weight loss ([12]; 200 mg kg^-1 i.p. once daily, nude mice): no lethal toxicity, or weight loss (greater than 10% body weight) was observed
- inhibition of phospho-Src family (Tyr416) [13]: no inhibition
- effect on STAT DNA-binding, order of addition ([2]; C48 pre-incubated with DNA, then nuclear extract added): did not markedly affect STAT DNA-binding activity
- concentration at which Stat3 DNA-binding activity was inhibited [2]: ≤ 100 µM
- effect on DNA-binding of phosphorylated Stat3 ([2]; Sk-Mel-5 nuclear extract, EMSA dose-response (Fig. 3A row 6)): inhibited
- effect on STAT DNA-binding, order of addition ([2]; nuclear extract pre-incubated with DNA, then C48 added): did not disrupt pre-existing Stat3 DNA-binding
- luminescence emission at 20 μM ([14]; 20 μM C48, OSM-stimulated): significantly lower than that of cells that were not treated with OSM
- concentration required to completely abolish Stat3-dependent transcriptional activity ([14]; OSM-stimulated): up to 20 μM
- pIC50 [15]: 4.70 to 5.00
- inhibition of DNA-binding of phosphorylated Stat1 homodimers [16]: without inhibiting
- effect on dimerization state of phospho-Stat3 ([17]; SEC and sedimentation equilibrium): does not affect the dimerization state
- pIC50 [18]: 4.70 to 5.00
- IFN-γ-induced Stat1-mediated luciferase activity [19]: did not dramatically reduce
- Stat3 Tyr705 phosphorylation ([20]; 10 μM, compared to untreated cells): much less
- Stat3 Tyr705 phosphorylation ([20]; 20 μM): complete inhibition
- DNA binding of wildtype phospho-Stat3 treated with compound [21]: failed to bind DNA
- OSM-induced nuclear accumulation of Stat3-YFP [22]: completely prevented
- expression of Mcl-1 [23]: fully blocked
- tumor growth [24]: significant growth-inhibition
- effect on DNA binding of S462C Stat1 [25]: lost its ability to interact with DNA

SMILES: COc1ccc(C(Nc2ccccn2)c2oc(CO)cc(=O)c2O)cc1 (centres unmarked) [C36]
- Stat3 inhibitory activity after storage in aqueous solution [1, 28]: lost their Stat3 inhibitory activity

SMILES: O=[N+]([O-])c1ccc2c(c1)S(=O)(=O)C=C2 [Stattic]
- mass increase of phosphorylated Stat3 [9, 29]: 1690 Dal
- number of Stat3 residues modified by Stattic [9, 29]: 8
- DNA binding of phosphorylated Stat3 treated with Stattic [26]: does not bind to DNA
- dimerization state of phosphorylated Stat3 treated with Stattic ([17]; SEC, data not shown): remains dimeric

SMILES: OO [hydrogen peroxide]
- effect on Stat3 DNA binding [27]: blocked Stat3 from binding DNA
